MBD2 inh: MBD2-methylated oligo binding inhibition; Q9UBB5; TR-FRET, MBD2 binding to methylated oligonucleotide; inhibition, % at 4.4 µM; 0.31% of 370,000 active; in the data active means inhibition above about 13%
Target sequence (Q9UBB5 whole entry, looked up): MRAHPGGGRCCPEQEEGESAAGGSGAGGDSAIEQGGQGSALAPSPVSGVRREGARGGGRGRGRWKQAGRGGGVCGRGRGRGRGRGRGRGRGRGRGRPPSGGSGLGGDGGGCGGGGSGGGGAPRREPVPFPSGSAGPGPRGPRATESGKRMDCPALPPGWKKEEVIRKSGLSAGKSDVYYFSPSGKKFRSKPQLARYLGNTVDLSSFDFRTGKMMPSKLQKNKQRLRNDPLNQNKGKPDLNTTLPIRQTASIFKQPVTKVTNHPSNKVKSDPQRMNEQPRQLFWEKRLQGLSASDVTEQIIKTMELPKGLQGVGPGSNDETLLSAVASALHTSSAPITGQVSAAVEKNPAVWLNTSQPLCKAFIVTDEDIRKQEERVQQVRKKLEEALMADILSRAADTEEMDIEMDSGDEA
TCR CD3 inh: human TCR-CD3 binding inhibition; TAMRA-labeled TCR probe fluorescence, biochemical; 0.37% of 360,000 active; inhibition, % at 9.4 µM; AID 651800;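 further: recombinant mutant TCR 2C K166C tagged with TAMRA read by polarization; 0% = receptor in buffer alone and 100% = receptor with positive control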
UHRF1 MBD2 ctr: human UHRF1 methylated DNA binding inhibitors; Q96T88; UHRF1 binding to methylated oligo, TR-FRET; inhibition, % at 4.4 µM; 0.75% of 370,000 active; in the data active means inhibition above about 21%;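 further: UHRF1 SRA domain binding a hemimethylated CpG hairpin DNA probe; 0% = median of test compound wells and 100% = reference inhibitor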
ARFGAP1 inh: inhibits rat ARF GTPase activating protein 1 | Arfgap1-stimulated ARF1 GTP hydrolysis, GDP FP detection | Q62848 | inhibition, % at 16.5 µM | 0.26% of 360,000 active;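 active means inhibition above a per-plate limit, mean inhibition of low control wells plus 3 SD, cut at about 25% in these data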;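 further: 0% = DMSO wells with enzyme and 100% = wells lacking Arfgap1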
Target sequence (Q62848 1-136 limits assumed): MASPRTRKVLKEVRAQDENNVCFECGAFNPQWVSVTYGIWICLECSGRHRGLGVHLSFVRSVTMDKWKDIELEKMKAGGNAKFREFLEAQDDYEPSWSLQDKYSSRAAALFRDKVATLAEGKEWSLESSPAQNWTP
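System: truncated rat Arfgap1 GAP domain / Benchmarks: high control wells lacking Arfgap1, low control full reaction with DMSO / Times: compound-enzyme preincubation 20 min, reaction 120 min, detection 60 min, 25 °C / Repeats: one replicate per compound / Also added: human ARF1(Δ1-17)-GTP substrate / Measured by: Tracer-displacement fluorescence polarization with EDTA stop, 620/688 nm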
ASAP1 GAP inh: inhibitors of human ASAP1 ArfGAP activity; ASAP1-stimulated ARF1 GTP hydrolysis, GDP FP detection; inhibition, % at 16.5 µM; 0.19% of 360,000 active; Q9ULH1; in the data active means inhibition above about 25%;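 further: 0% = vehicle with enzyme and substrate and 100% = no enzyme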
LEDGF integ inh: blocks HIV-1 LEDGF/p75-dependent DNA integration | TR-FRET IN-LEDGF/p75 DNA integration, Eu/Cy5 | 0.64% of 370,000 active | inhibition, % at 3.7 µM | AID 743269;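 active means inhibition above the screen-wide mean plus 3 SD, cut at about 13% in these data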;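 further: signal is the Cy5 over europium emission ratio at 671 and 618 nm; 0% = plate median of compound wells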
ASAP1 inh confirm: ASAP1 inhibition confirmed; ASAP1-stimulated Arf1 GTPase, GDP fluorescence polarization; AID 624431; shares compounds with ASAP1 GAP inh; inhibition, % at 16.5 µM; 37% of 620 active;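 active means mean inhibition over triplicates exceeds the hit threshold derived for the earlier primary screening run, cut at about 25% in these data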
ARFGAP1 confirm: confirmation of rat ARFGAP1 inhibitors. AID 651608. 30% of 890 active. ARFGAP1-stimulated ARF1 GTP hydrolysis, GDP tracer FP. shares compounds with ARFGAP1 inh. inhibition, % at 16.5 µM;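 active means average inhibition over triplicates above the hit cutoff set in the earlier primary screen, cut at about 25% in these data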;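 further: 0% = Arfgap1 plus ARF1-GTP with DMSO and 100% = wells lacking Arfgap1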
BSA TAMRA ctr: interferes with TAMRA-BSA probe, flagging TCR-CD3 hits; shares compounds with TCR CD3 inh; TAMRA-labeled BSA probe fluorescence counterscreen; inhibition, % at 9.4 µM; 10% of 1,200 active; in the data active means inhibition above about 23%;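 further: 0% = buffer low control and 100% = reference high control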
TCR-CD3 conf: TCR-CD3 interaction inhibition, confirmation | shares compounds with TCR CD3 inh | TAMRA-labeled TCR probe fluorescence binding assay | inhibition, % at 9.4 µM | 48% of 1,200 active | AID 652036
UHRF1 ctr MBD2: counter-screen for MBD2 inhibitors: human UHRF1 methylated DNA binding inhibitors; 25% of 1,000 active; UHRF1 binding to methylated oligonucleotide, TR-FRET; inhibition, % at 4.4 µM; shares compounds with MBD2 inh; in the data active means inhibition above about 21%;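 further: UHRF1 SRA domain binding a labeled hemimethylated CpG hairpin DNA; 0% = vehicle only and 100% = reference inhibitor with vehicle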
MBD2 DBD conf: confirmation of human MBD2-DBD methylated oligonucleotide binding inhibitors | TR-FRET MBD2-DBD binding to methylated oligonucleotide | 26% of 1,000 active | shares compounds with MBD2 inh | inhibition, % at 4.4 µM; in the data active means inhibition above about 14%
IN multimer act: counter-screen for LEDGF/p75 integration inhibitors: HIV-1 integrase multimerization activators | TR-FRET HIV-1 integrase multimerization, biochemical | shares compounds with LEDGF integ inh | 17% of 2,000 active | activation, % at 7.7 µM | AID 1053131; in the data active means activation above about 8.9%
TR-FRET interf: counter-screen for LEDGF/p75 integration inhibitors: TR-FRET optical interference. AID 1053135. 2,000 tested, under 10 active. shares compounds with LEDGF integ inh. TR-FRET optical interference counterscreen, HIV-1 IN multimerization. inhibition, % at 7.7 µM;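 active means inhibition above the mean over all tested compounds plus 3 SD, which no compound reached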;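 further: 0% = integrase with antibodies and DMSO and 100% = antibodies without integrase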
LEDGF integ conf: LEDGF/p75-dependent HIV-1 integration inhibition, confirmation; shares compounds with LEDGF integ inh; TR-FRET LEDGF/p75-dependent HIV-1 integration, biochemical; inhibition, % at 3.7 µM; 36% of 2,000 active; in the data active means inhibition above about 14%
* marks the source's active call; other numbers are inactive results; / = no result shown. This is a sample that favours compounds with a hit; in the whole collection about 2% have one here. Unless noted, no stated cut-off is given here; in the data, active means inhibition above about 19%; inactive means the rest.

SMILES | MBD2 inh | TCR CD3 inh | UHRF1 MBD2 ctr | ARFGAP1 inh | ASAP1 GAP inh | LEDGF integ inh | ARFGAP1 confirm | others
O=C(NCCN1CCC2(CC1)C(=O)NCN2c1ccccc1)c1ccc(F)c(F)c1 | -2 | -5 | 2 | 2 | 0 | 0 | /
c1ccc(Cc2cnc(N3CCNCC3)nc2)cc1 | 0 | 1 | 0 | -5 | -8 | -12 | /
Nc1ccc(-c2ccc(N)cc2)cc1 | -4 | -6 | -1 | 6 | -11 | -4 | /
COc1ccc(C2=CC(c3ccc(OC)c(OC)c3)c3c(c4ccccc4oc3=O)O2)cc1OC (centres undefined) | -2 | 0 | -3 | 12 | 0 | -1 | /
O=[N+]([O-])c1ccc(N2CCCCC2)c2ncccc12 | -13 | 2 | -6 | 11 | 1 | -9 | /
CCN(CC)c1ccc(/C=C2/C(=O)NC(=O)N(CC3CCCO3)C2=O)cc1 (centres undefined) | 2 | -63 | -6 | 4 | 6 | -1 | /
CCCCn1c(NS(=O)(=O)c2ccccc2)c(C(=O)OCC)c2nc3ccccc3nc21 | 7 | -5 | 12 | 8 | 22 | 31* | / | IN multimer act=0;TR-FRET interf=-1;LEDGF integ conf=66*
S=C(NCCc1ccccc1)N1Cc2cc(-c3ccccc3)ccc2-n2nncc2C1 | -2 | 22* | 1 | 0 | -3 | -1 | / | BSA TAMRA ctr=10;TCR-CD3 conf=7
O=[N+]([O-])c1ccc(N2CCCCCC2)c2nonc12 | -32 | 79* | -46 | -6 | 1 | -3 | / | BSA TAMRA ctr=103*;TCR-CD3 conf=87*
Nc1ccc(CCN2CCN(c3cccc(C(F)(F)F)c3)CC2)cc1 | -5 | 44* | 1 | 22 | 6 | -2 | / | BSA TAMRA ctr=-4;TCR-CD3 conf=0
Clc1cccc(N2Cc3cc(-c4ccccc4)ccc3-n3nncc3C2)c1 | 9 | -5 | 10 | -11 | -3 | 67* | /
CN1CCC(c2c[nH]c3ccccc23)C1 (centres undefined) | -1 | 23* | -4 | -2 | -11 | 2 | / | BSA TAMRA ctr=1;TCR-CD3 conf=3
CCCCN1C(=O)/C(=C/C=C/c2ccco2)C(=O)NC1=S | 29* | -91 | 83* | -11 | 0 | 56* | / | UHRF1 ctr MBD2=48*;MBD2 DBD conf=19*;IN multimer act=3;TR-FRET interf=-17;LEDGF integ conf=74*
CCCOc1ccc(C(C)=O)cc1Cc1c(O)[nH]c(=S)[nH]c1=O | 0 | -5 | 2 | 26* | 2 | -1 | 2
N[C@@H](Cc1ccccc1)C(=O)N1C[C@H]2C[C@@H](C1)c1cccc(=O)n1C2 | 2 | 3 | 1 | 2 | -7 | 0 | /
CC(C)(C)N(NC(=O)c1ccccc1)C(=O)c1ccccc1 | -1 | 3 | 10 | 9 | 10 | -2 | /
COCCNC(=O)c1c(N)n(Cc2ccco2)c2nc3ccccc3nc12 | -4 | 1 | -13 | 6 | -3 | 3 | /
COCCNC(=O)c1ccc(N2CC3CC(C2)c2cccc(=O)n2C3)c([N+](=O)[O-])c1 (centres undefined) | 0 | -4 | 3 | 35* | 7 | -6 | 3
COc1ccc(CCn2c(O)c(/C=N/N3CCOCC3)c(=O)[nH]c2=O)cc1OC | -1 | -4 | 42* | 3 | -13 | -4 | /
COC1=CC(=O)[C@]2(C=C1OC)OC[C@@H]1Oc3c(ccc4c3C=CC(C)(C)O4)C(=O)[C@@H]12 | -6 | 5 | -7 | 13 | 2 | 1 | /
CC/C(=N\NC(=O)c1ccccc1)c1c(O)n(Cc2ccccc2)c(=O)[nH]c1=O | 1 | 21* | -2 | -19 | -7 | -1 | / | BSA TAMRA ctr=2;TCR-CD3 conf=16
Clc1cccc(N2Cc3cc(N4CCOCC4)ccc3-n3nncc3C2)c1 | -4 | 1 | -1 | 8 | -12 | 6 | /
CCC(C)NC(=O)c1c(N)n(CCCOC)c2nc3ccccc3nc12 (centres undefined) | 13 | 0 | 10 | -16 | 27* | 39* | / | ASAP1 inh confirm=15;IN multimer act=8;TR-FRET interf=-25;LEDGF integ conf=14*
COc1ccc2c(c1OC)C(=O)OC2C1c2cc3c(cc2CCN1C)OCO3 (centres undefined) | -4 | -9 | 6 | 4 | 1 | 1 | /
COc1ccc(C[C@@H]2c3cc(O)c(OC)cc3CCN2C)cc1O | 0 | 6 | -2 | -7 | -16 | 0 | /
SMILES | MBD2 inh | TCR CD3 inh | UHRF1 MBD2 ctr | ARFGAP1 inh | ASAP1 GAP inh | LEDGF integ inh | ARFGAP1 confirm | others
CC[N+](C)(CC)CCCCOc1ccc2c(c1)C(=O)c1cc(OCCCC[N+](C)(CC)CC)ccc1-2 | 17* | 6 | 41* | 26* | 0 | 0 | 14 | UHRF1 ctr MBD2=49*;MBD2 DBD conf=31*
O=[N+]([O-])c1ccc(N2CCOCC2)c2cccnc12 | -2 | -3 | 14 | 6 | 3 | 0 | /
CN1C(=O)NC(=O)/C(=C/c2ccc([N+](=O)[O-])o2)C1=O | 12 | 20* | 65* | -8 | -3 | 37* | / | BSA TAMRA ctr=-6;TCR-CD3 conf=7
COC(=O)C1C(c2ccc(Cl)cc2)CC2CCC1N2C (centres undefined) | -3 | 1 | 0 | -3 | 3 | 5 | /
c1ccc(-c2cc(-c3ccccc3)[n+](-c3ccccc3)c(-c3ccccc3)c2)cc1 | 13* | 6 | 2 | 9 | 13 | 2 | / | UHRF1 ctr MBD2=13;MBD2 DBD conf=40*
COC(=O)C1=C(c2ccc(OC(F)(F)F)cc2)C[C@@H]2CC[C@H]1N2C(=O)N1CCC(C)CC1 | 3 | 3 | 5 | -5 | 6 | 1 | /
